The list is not random: actives were taken first. Their share in the collection is about 0.48%.
proCasp3 act: activators of human procaspase-3 | 0.11% of 330,000 active | recombinant procaspase-3 D3A, Ac-DEVD-pNA absorbance 405 nm | activation, % at 8.5 µM;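 active = activation above the mean of all tested compounds plus 3 SD, cut at about 21% in these data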
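Assay system – Procaspase-3 D3A mutant, all three cleavage aspartates alanine · Controls – DMSO-only low control, 5 µM PC-3 D3A high control · Schedule – 1 h compound preincubation, 2 h substrate hydrolysis at 25 °C · Signal – 405 nm absorbance of p-nitroaniline, reads at 0 and 120 min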
Rce1 inh: inhibitors of yeast Ras-converting enzyme; Q03530; 0.27% of 290,000 active; calls only; AID 2563; yeast membranes, quenched prenylated peptide cleavage fluorescence;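 active = fall in fluorescence gain of 50% or more versus controls, with final raw signal at or below 3038400; inconclusive = same 50% fall but final raw signal above 3038400; inactive = fall in fluorescence gain under 50%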
Target sequence (Q03530 whole entry, looked up): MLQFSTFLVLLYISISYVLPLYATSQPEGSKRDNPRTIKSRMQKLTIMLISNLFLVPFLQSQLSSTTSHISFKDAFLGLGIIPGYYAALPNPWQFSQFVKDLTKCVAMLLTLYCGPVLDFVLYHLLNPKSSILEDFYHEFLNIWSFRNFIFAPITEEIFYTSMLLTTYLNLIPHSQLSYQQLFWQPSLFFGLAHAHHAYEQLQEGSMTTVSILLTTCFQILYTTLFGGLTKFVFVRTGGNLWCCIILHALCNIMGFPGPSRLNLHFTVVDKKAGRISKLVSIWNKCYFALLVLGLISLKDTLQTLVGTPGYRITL
PolyA inh: yeast polyadenylation inhibition; 0.02% of 300,000 active; S. cerevisiae SKY197-pL101 polyadenylation reporter, beta-gal luminescence; efflux-impaired pdr1/pdr3 knockout yeast; score 100 = 6 SD above DMSO; activity score, % at 12 µM;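 active = lowest replicate activity score at least 50, where 100 means six control SD above control mean; inconclusive = lowest score under 50 but half or more replicates reach 50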;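 also: yeast exposed to compound for 9 h at 30 °C; higher score means more reporter readthrough which indicates perturbed polyadenylation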
A1 inh: inhibitors of the anti-apoptotic protein A1, read as caspase activation; caspase activation, % (concentration not given with the values); MEF A1-2A-BIM cells, Caspase-Glo 3/7 luminescence, 3 h; percent of clofoctol response, vehicle zero; AID 2462; 0.066% of 330,000 active;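 active = over half of replicate activation scores above 10%, or exactly half above 10 with the replicate mean above 10; inconclusive = replicate mean below 10 yet half the replicates above 10; inactive = over half of replicates below 10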
proCasp7 act: counter-screen for procaspase-3 activators: activators of human procaspase-7; P55210; 0.093% of 330,000 active; recombinant procaspase-7, Ac-DEVD-pNA absorbance 405 nm; D23A/D198A/D206A triple mutant, cannot self-cleave; scale: DMSO 0, 5 µM enzyme 100; activation, % at 8.5 µM; AID 463210;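 active = percent activation above the screen-wide mean plus 3 SD, cut at about 25% in these data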
Target sequence (P55210 whole entry D23A/D198A/D206A): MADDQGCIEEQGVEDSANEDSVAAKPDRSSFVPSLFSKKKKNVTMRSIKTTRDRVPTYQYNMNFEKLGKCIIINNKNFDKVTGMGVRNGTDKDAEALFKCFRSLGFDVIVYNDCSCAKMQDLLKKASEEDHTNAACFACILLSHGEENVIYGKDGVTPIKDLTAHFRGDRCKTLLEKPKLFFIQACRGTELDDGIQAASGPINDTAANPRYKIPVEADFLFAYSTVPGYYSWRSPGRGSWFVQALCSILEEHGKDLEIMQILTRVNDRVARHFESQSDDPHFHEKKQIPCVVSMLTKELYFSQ
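Assay system: Uncleavable procaspase-7 mutant enzyme; Input: 2 µM procaspase-7 mutant as dispensed; Also added: DEVD-pNA substrate; Medium: Zinc-free HEPES pH 7.4 with 300 mM NaCl, 0.01% Triton X-100; Timing: 1 h compound preincubation, 2 h substrate cleavage, 25 °C; Measured by: Epi-absorbance of released pNA at 405 nm, two timepoints.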
Hits are given with their value; – = inactive; ? = inconclusive; · = no result shown; + = active, no number.

SMILES | proCasp3 act | Rce1 inh | PolyA inh | A1 inh | proCasp7 act
N#C/C(=C\c1ccc([N+](=O)[O-])o1)c1nc2ccccc2[nH]1 | – | · | 711 | – | –
Oc1c(N=NC(=S)Nc2ccccc2F)c2ccccc2n1Cc1ccccc1F | – | + | – | – | –
Cc1ccccc1CC(=O)Nc1ccc2c(C)cc(=O)oc2c1 | – | – | – | – | –
Cc1ccc(S(=O)(=O)NCCC(=O)NC2CCCC2)cc1 | – | · | – | – | –
Cc1cc(C)cc(NC(=O)CSc2nnc(-c3ccncc3)o2)c1 | – | – | – | – | –
Nc1nc2c(ncn2COC(CO)CO)c(=O)[nH]1 | – | + | – | – | –
CCN1C(=O)C2(C(C(=O)c3cc4ccccc4o3)=C(O)C(=O)N2CCCN(C)C)c2ccccc21 (centres undefined) | – | – | – | – | –
CC(NC(=O)CCCCCN1C(=O)c2ccccc2C1=O)c1ccc2c(c1)CCCC2 (centres undefined) | – | – | – | – | –
COc1ccc(CN2CCCCCC2)cc1Br | – | – | – | – | –
CC1CCN(c2oc(-c3ccco3)nc2S(=O)(=O)c2ccccc2)CC1 | – | – | – | – | –
Cc1nc2ccc(Nc3ccncc3)cc2s1 | – | – | – | – | –
Cc1cc(C)c2c(c1)-c1cc(C)nn1C(c1ccc3c(c1)OCO3)N2 (centres undefined) | – | + | – | – | –
CCOC(=O)CN1C(=O)/C(=C/c2cccc(Br)c2)Oc2ccccc21 | – | – | – | – | –
Cc1cc(C)c(C)c(S(=O)(=O)N2CCC(C(=O)NCC(c3ccccc3)N(C)C)CC2)c1C (centres undefined) | – | – | – | – | –
Oc1ccccc1C1=NN(c2ccccc2)C(c2ccc(F)cc2)C1 (centres undefined) | · | – | – | – | ·
Cc1ccc(NC(=O)c2cc(N3C(=O)C=CC3=O)ccc2N2CCOCC2)cc1Cl | – | – | – | 15 | –
Cc1ccccc1NS(=O)(=O)c1ccc(C(=O)N2CCCC(C(F)(F)F)C2)cc1 (centres undefined) | – | – | – | – | –
O=C(Nc1ccsn1)c1ccc(Cl)cc1Cl | – | – | – | – | –
Cc1ccc2[nH]c3c(c2c1)CCCC3NC(=O)CCl (centres undefined) | – | – | – | 5.3 | –
COc1ccc(CNC(=O)Cn2cnc3c(NCc4ccccc4)ncnc32)cc1 | – | · | · | · | –
COc1ccccc1-c1oc2ccccc2c1C#CCCO | – | · | · | – | –
CCOC(=O)C1CCCN(C(=O)CCn2nnnc2CN2CCOCC2)C1 (centres undefined) | – | + | – | – | –
COc1ccc(OC)c(NC(=O)c2cc3oc4ccccc4c3cc2O)c1 | – | + | – | – | –
O=C(Cn1cnc2ccccc2c1=O)N/N=C/c1ccc(Br)cc1 | – | · | – | – | –
O=S(=O)(NC1=NCCC1)c1cccc(NS(=O)(=O)c2ccc(OC(F)(F)F)cc2)c1 | – | – | – | – | –
SMILES | proCasp3 act | Rce1 inh | PolyA inh | A1 inh | proCasp7 act
COc1ccccc1NC(=O)/C(=C\c1cccnc1)NC(=O)c1ccc(C)cc1 | – | + | – | – | –
CCOCCCn1c(=NC(=O)c2ccco2)c(C(=O)OCC)cc2c(=O)n3cccc(C)c3nc21 | – | – | – | – | –
COc1ccc2c(c1)c1nnc(SC)nc1n2C | – | – | 96 | – | –
CCOc1ccc2oc(-c3ccccc3)c(C(=O)N3CCN(C)CC3)c2c1 | – | – | – | – | –
O=C(NCc1cccc(C(F)(F)F)c1)c1cc(Cl)cc(Cl)c1 | – | – | – | – | 35.6
COc1ccc(OC)c(Nc2nc(NCCO)c3ccccc3n2)c1 | – | – | 67 | – | –
COc1cc2c(cc1OC)C(C)N(C(=O)c1cc3c(=O)oc4ccc(C)cc4c3s1)CC2 (centres undefined) | – | + | – | – | –
Cc1c(C)c2c(OCC(=O)NCc3ccncc3)cc3c(c2oc1=O)CCC(C)(C)O3 | – | + | – | – | –
O=C(Nc1cc(S(=O)(=O)N2CCOCC2)ccc1N1CCCC1)c1cnccn1 | – | + | – | – | –
COc1cc2c(cc1OC)C(c1ccccc1[N+](=O)[O-])N(C(C)=O)CC2 (centres undefined) | – | – | – | – | –
c1ccc2c(-c3nnc(SCc4cn5ccccc5n4)o3)c[nH]c2c1 | – | – | – | – | –
Cc1ncc(CN2CCN(CCc3ccccc3)C(CCO)C2)s1 (centres undefined) | – | – | – | – | –
CCOc1cc(/C=C2/C(=N)N3C=CSC3=NC2=O)ccc1OCCCOc1ccccc1C | – | – | – | 41 | –
COc1ccc(-c2cc(=O)oc3c(C)c(OC(=O)c4cccs4)ccc23)cc1 | – | – | · | 17 | –
Cc1cc(C)c(S(=O)(=O)N2CCCC(C(=O)NC3CC3)C2)c(C)c1 (centres undefined) | – | – | – | – | –
CCN(CC(=O)Nc1c(F)cccc1F)C(=O)/C=C/c1ccc(OCC#N)c(OC)c1 | – | – | – | – | –
O=C1CSC(c2cn(-c3ccccc3)nc2-c2cc3ccccc3oc2=O)N1Cc1ccco1 (centres undefined) | – | + | – | – | –
CCOC(=O)c1ccc(NC(=O)COC(=O)Cc2csc(-c3ccccc3)n2)cc1 | – | – | – | – | –
O=C1/C(=C\c2c(NCCOCCO)nc3ccccn3c2=O)SC(=S)N1Cc1ccco1 | – | – | – | 9.1 | –
O=C(CSc1nnc(-c2ccncc2)o1)Nc1ccc(F)c(F)c1 | – | · | · | 21.4 | –
Cn1ncc(Cl)c1C(=O)N1CCN(C23CC4CC(CC(C4)C2)C3)CC1 | – | – | – | – | –
Cc1cc(C)cc(Cn2ncc(Cl)c(Cl)c2=O)c1 | – | – | – | 6.7 | –
O=C(NCc1csc(-c2cccs2)n1)C1CCCCC1 | – | – | – | – | –
CCc1ccccc1NC(=S)N(CCCN(C)C)Cc1cc2cc3c(cc2[nH]c1=O)OCO3 | – | + | – | – | –
CN(C)C(=O)N1CCN(C(=O)N2CCOCC2)CC1 | – | – | – | – | –
Cc1oc(-c2ccc(Cl)cc2)nc1CS(=O)CC(=O)NCc1ccco1 (centres undefined) | – | + | – | – | –
COc1ccccc1[C@H]1C(c2cccc(Cl)c2)=NN(c2ccccc2)[C@@H]1CO | – | · | · | · | –
CC(=O)OC1CCC2(C)C(COc3ccc4ccc(=O)oc4c3)C(C)(O)CCC2C1(C)C (centres undefined) | – | + | – | – | –
